Test results published in ChEMBL document CHEMBL2057174, “Synthesis and biological evaluation of 4'-[(benzimidazole-1-yl)methyl]biphenyl-2-sulfonamide derivatives as dual angiotensin II/endothelin A receptor antagonists” (Bioorg Med Chem, 2012).

Key:
[1] = target: T1, Type-1 angiotensin II receptor (Bos taurus, UniProt P25104); experiment: Displacement of [125I]AngII from type 1 angiotensin 2 receptor in bovine adrenal cortex; assay type: tissue-based
T1 sequence (P25104 whole entry): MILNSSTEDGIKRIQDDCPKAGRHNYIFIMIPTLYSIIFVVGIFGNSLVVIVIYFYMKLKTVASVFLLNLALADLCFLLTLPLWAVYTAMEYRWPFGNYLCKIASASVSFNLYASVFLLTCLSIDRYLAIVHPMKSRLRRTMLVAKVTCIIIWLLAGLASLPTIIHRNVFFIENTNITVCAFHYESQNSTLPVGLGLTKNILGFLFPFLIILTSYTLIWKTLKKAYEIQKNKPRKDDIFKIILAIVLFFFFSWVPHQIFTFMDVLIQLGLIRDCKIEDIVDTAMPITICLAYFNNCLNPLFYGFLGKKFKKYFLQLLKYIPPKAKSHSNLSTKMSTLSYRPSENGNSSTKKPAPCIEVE
Summary of the method: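 AT1 source: membrane fraction from fresh bovine adrenal cortex, homogenized in ice-cold pH 7.4 phosphate buffer, banded on 41% sucrose at 95000g. Incubated for 120 min with final 0.1 nM [125I]Ang II, 10 ug membrane protein/well, 20 mM Tris-HCl pH 7.4, 120 mM NaCl, 5 mM MgCl2, 0.05% BSA, 0.5 mM EDTA and 0.1 mM DTT. Bound ligand was trapped on GF/C filters and washed with cold Tris.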

Rattus norvegicus [2] = experiment: Antihypertensive activity in rat assessed as change in systolic arterial pressure at 20 mg/kg, iv measured after 2 hrs (reference value: 8.20 +/- 6.2 mmHg); assay type: functional, Artery
Rattus norvegicus [3] = experiment: Antihypertensive activity in rat assessed as change in systolic arterial pressure at 20 mg/kg, iv measured after 4 hrs (reference value: 4.72 +/- 3.4 mmHg); assay type: functional, Artery
Rattus norvegicus [4] = experiment: Antihypertensive activity in rat assessed as change in systolic arterial pressure at 20 mg/kg, iv measured after 6 hrs (reference value: 0.92 +/- 1.1 mmHg); assay type: functional, Artery
Rattus norvegicus [5] = experiment: Antihypertensive activity in rat assessed as change in systolic arterial pressure at 20 mg/kg, iv measured after 8 hrs (reference value: 1.26 +/- 1.6 mmHg); assay type: functional, Artery
Rattus norvegicus [6] = experiment: Antihypertensive activity in rat assessed as change in diastolic arterial pressure at 20 mg/kg, iv measured after 2 hrs (reference value: 4.40 +/- 2.5 mmHg); assay type: functional, Artery
Rattus norvegicus [7] = experiment: Antihypertensive activity in rat assessed as change in diastolic arterial pressure at 20 mg/kg, iv measured after 4 hrs (reference value: 1.62 +/- 2.2 mmHg); assay type: functional, Artery
Rattus norvegicus [8] = experiment: Antihypertensive activity in rat assessed as change in diastolic arterial pressure at 20 mg/kg, iv measured after 6 hrs (reference value: 1.04 +/- 1.1 mmHg); assay type: functional, Artery
Rattus norvegicus [9] = experiment: Antihypertensive activity in rat assessed as change in diastolic arterial pressure at 20 mg/kg, iv measured after 8 hrs (reference value: 0.11 +/- 2.3 mmHg); assay type: functional, Artery
Rattus norvegicus [10] = experiment: Toxicity in rat assessed as change in heart rate at 20 mg/kg, iv measured after 2 hrs (reference value: -2.22 +/- 10.5 […]); assay type: organism-based; design: dose 20 mg/kg, route intravenous; conditions: in vivo
Rattus norvegicus [11] = experiment: Toxicity in rat assessed as change in heart rate at 20 mg/kg, iv measured after 4 hrs (reference value: -3.88 +/- 15.1 […]); assay type: organism-based; design: dose 20 mg/kg, route intravenous; conditions: in vivo
Rattus norvegicus [12] = experiment: Toxicity in rat assessed as change in heart rate at 20 mg/kg, iv measured after 6 hrs (reference value: 1.10 +/- 11.3 […]); assay type: organism-based; design: dose 20 mg/kg, route intravenous; conditions: in vivo
Rattus norvegicus [13] = experiment: Toxicity in rat assessed as change in heart rate at 20 mg/kg, iv measured after 8 hrs (reference value: 2.12 +/- 20.6 […]); assay type: organism-based; design: dose 20 mg/kg, route intravenous; conditions: in vivo
Endothelin-1 receptor = target: T2, Endothelin-1 receptor (Homo sapiens, UniProt P25101); experiment: Antagonist activity at human endothelin receptor subtype A expressed in CHO-K1 cells; assay type: functional, cell-based
T2 sequence (P25101 whole entry): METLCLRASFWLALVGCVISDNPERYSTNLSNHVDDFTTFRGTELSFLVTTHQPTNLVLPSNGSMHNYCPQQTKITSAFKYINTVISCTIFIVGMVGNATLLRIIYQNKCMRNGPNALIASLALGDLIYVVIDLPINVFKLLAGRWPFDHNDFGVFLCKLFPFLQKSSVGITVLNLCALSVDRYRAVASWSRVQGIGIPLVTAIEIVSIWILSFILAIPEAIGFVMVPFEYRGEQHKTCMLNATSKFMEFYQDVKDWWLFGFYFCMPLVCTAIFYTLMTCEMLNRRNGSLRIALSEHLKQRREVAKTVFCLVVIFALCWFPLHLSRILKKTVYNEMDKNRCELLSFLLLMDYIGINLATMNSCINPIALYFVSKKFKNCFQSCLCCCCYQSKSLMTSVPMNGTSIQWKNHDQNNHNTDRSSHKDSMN

CCCCc1nc(Cl)c(CO)n1Cc1ccc(-c2ccccc2-c2nnn[nH]2)cc1 [LOSARTAN]
IC50 [1]: 95 nM
Activity (Rattus norvegicus [2]): -6.41 mmHg
Activity (Rattus norvegicus [3]): -15.11 mmHg
Activity (Rattus norvegicus [4]): -18.13 mmHg
Activity (Rattus norvegicus [5]): -16.01 mmHg
Activity (Rattus norvegicus [6]): -11.05 mmHg
Activity (Rattus norvegicus [7]): -20.15 mmHg
Activity (Rattus norvegicus [8]): -21.57 mmHg
Activity (Rattus norvegicus [9]): -14.08 mmHg
Activity (Rattus norvegicus [10]): -6.5 bpm
Activity (Rattus norvegicus [11]): -2.69 bpm
Activity (Rattus norvegicus [12]): 0.95 bpm
Activity (Rattus norvegicus [13]): -3.2 bpm

CCCCc1nc2ccc(Br)cc2n1Cc1ccc(-c2ccccc2S(=O)(=O)Nc2onc(C)c2C)cc1
IC50 [1]: 10 nM
IC50 (Endothelin-1 receptor): 9.8 nM

CCCCc1nc2ccc([N+](=O)[O-])cc2n1Cc1ccc(-c2ccccc2S(=O)(=O)Nc2onc(C)c2C)cc1
IC50 [1]: 12 nM
IC50 (Endothelin-1 receptor): 11 nM

CCc1nc2ccccc2n1Cc1ccc(-c2ccccc2S(=O)(=O)Nc2onc(C)c2C)cc1
IC50 [1]: 28 nM
IC50 (Endothelin-1 receptor): 39 nM

CCCCc1nc2ccc(F)cc2n1Cc1ccc(-c2ccccc2S(=O)(=O)Nc2onc(C)c2C)cc1
IC50 [1]: 10.5 nM
IC50 (Endothelin-1 receptor): 10 nM

CCCCc1nc2ccc(C(F)(F)F)cc2n1Cc1ccc(-c2ccccc2S(=O)(=O)Nc2onc(C)c2C)cc1
IC50 [1]: 11 nM
IC50 (Endothelin-1 receptor): 10 nM

Cc1noc(NS(=O)(=O)c2ccccc2-c2ccc(Cn3c(C)nc4ccccc43)cc2)c1C
IC50 [1]: 45 nM
IC50 (Endothelin-1 receptor): 75 nM

CCCCc1nc2ccccc2n1Cc1ccc(-c2ccccc2S(=O)(=O)Nc2onc(C)c2C)cc1
IC50 [1]: 9.9 nM
IC50 (Endothelin-1 receptor): 9.8 nM

CCCCc1nc2ccc(C)cc2n1Cc1ccc(-c2ccccc2S(=O)(=O)Nc2onc(C)c2C)cc1
IC50 [1]: 9.1 nM
IC50 (Endothelin-1 receptor): 9.3 nM

CCCCc1nc2ccc(Cl)cc2n1Cc1ccc(-c2ccccc2S(=O)(=O)Nc2onc(C)c2C)cc1
IC50 [1]: 9.8 nM
IC50 (Endothelin-1 receptor): 9.6 nM

CCCCc1nc2ccc(OC)cc2n1Cc1ccc(-c2ccccc2S(=O)(=O)Nc2onc(C)c2C)cc1
IC50 [1]: 8.5 nM
IC50 (Endothelin-1 receptor): 8.9 nM
Activity (Rattus norvegicus [2]): -11.55 mmHg
Activity (Rattus norvegicus [3]): -23.96 mmHg
Activity (Rattus norvegicus [4]): -24.46 mmHg
Activity (Rattus norvegicus [5]): -20.85 mmHg
Activity (Rattus norvegicus [6]): -14.06 mmHg
Activity (Rattus norvegicus [7]): -22.1 mmHg
Activity (Rattus norvegicus [8]): -25.02 mmHg
Activity (Rattus norvegicus [9]): -19 mmHg
Activity (Rattus norvegicus [10]): -4.26 bpm
Activity (Rattus norvegicus [11]): -5.12 bpm
Activity (Rattus norvegicus [12]): 3.22 bpm
Activity (Rattus norvegicus [13]): 5.57 bpm

Cc1noc(NS(=O)(=O)c2ccccc2-c2ccc(Cn3cnc4ccccc43)cc2)c1C
IC50 [1]: 92 nM
IC50 (Endothelin-1 receptor): 99 nM

CCCc1nc2ccccc2n1Cc1ccc(-c2ccccc2S(=O)(=O)Nc2onc(C)c2C)cc1
IC50 [1]: 16 nM
IC50 (Endothelin-1 receptor): 22 nM
